Assay outcomes deposited in PubChem BioAssay by several laboratories.
Efflux pump mplx – inhibitors of Candida efflux pumps in yeast, primary screen, S. cerevisiae, Nile Red, multiplex. inhibition, % at 10 µM. S. cerevisiae Candida pump triplex. hit rate 0.44% among 330,000;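 active means plate passing quality check with inhibition over a set limit, or well fluorescence over plate mean plus 4 SD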;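 further: Nile Red retained in pooled yeast measured as flow cytometry median fluorescence; 0% = buffer negative control and 100% = Enniatin B positive control; higher means more Nile Red kept so more efflux inhibition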
CaV13 FRET inh – Disruptors of the CACNA1D IQ motif to Ca2+-dependent inactivation inhibitor domain association, primary screening, Förster resonance energy transfer in intact living …. HEK cells, CFP/YFP FRET ICDI-IQ, plate reader, 10 min; percent FRET-ratio fall versus neutral wells. inhibition, % at 12.3 µM. hit rate 0.098% among 340,000. AID 743397;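 active means mean replicate inhibition of at least 30% and at least 1% of replicates passing that level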;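 further: 0% = median of the neutral control wells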
SR-BI HDL uptake – inhibitors of SR-BI mediated HDL lipid uptake, primary screen, ldlA[mSR-BI] cells, fluorescence, single point. ldlA[mSR-BI] CHO cells, DiI-HDL uptake fluorescence, 3 h. inhibition, % at 12.5 µM. hit rate 0.96% among 320,000;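 active means mean replicate inhibition of at least 70% and a set share of replicates each scoring 70 or more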;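 further: 0% = median of neutral control wells and 100% = median of positive control wells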
Target sequence (Q61009 whole entry, looked up): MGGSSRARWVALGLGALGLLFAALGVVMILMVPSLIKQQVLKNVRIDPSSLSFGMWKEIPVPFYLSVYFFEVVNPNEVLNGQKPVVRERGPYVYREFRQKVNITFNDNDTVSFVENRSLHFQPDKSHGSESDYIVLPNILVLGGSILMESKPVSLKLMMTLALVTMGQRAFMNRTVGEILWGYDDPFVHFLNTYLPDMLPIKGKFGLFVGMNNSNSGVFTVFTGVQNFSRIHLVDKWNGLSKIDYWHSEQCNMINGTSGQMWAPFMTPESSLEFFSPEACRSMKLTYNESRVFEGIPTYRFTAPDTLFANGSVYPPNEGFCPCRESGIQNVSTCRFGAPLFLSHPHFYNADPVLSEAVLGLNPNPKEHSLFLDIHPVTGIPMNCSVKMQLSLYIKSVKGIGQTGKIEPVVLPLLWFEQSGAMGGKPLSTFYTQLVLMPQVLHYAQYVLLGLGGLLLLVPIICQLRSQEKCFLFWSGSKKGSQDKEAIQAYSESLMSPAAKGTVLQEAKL
FN deposit inh – inhibitors of fibronectin matrix deposition, primary screen, AH1F cells, Alexa488-fibronectin fluorescence, plate reader. AH1F fibroblasts, overnight. inhibition, % at 12.6 µM. hit rate 0.086% among 350,000;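 active means mean inhibition across replicates of 30% or more, regardless of how many single replicates reach that level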;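 further: positive control wells lacked labelled fibronectin entirely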
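Material – AH1F fibroblast monolayer, labelled fibronectin deposition · Reagent – labelled fibronectin 24 nM · Timing – 1 h adhesion, overnight exposure · Measured by – fluorescence at 485 nm excitation, 525 nm emission · Read-out – inhibition of fibronectin deposition signal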
SR-BI DiI-HDL act – activators of SR-BI mediated DiI-HDL uptake, primary screen, ldlA[mSR-BI] CHO cells, DiI fluorescence; 3 h; 100 = double the neutral-control signal; activation, % at 12.5 µM; hit rate 0.096% among 320,000;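 active means mean replicate activation of at least 60% and every replicate at or above 60%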;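 further: 0% = median plate neutral-control signal and 100% = twice that signal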
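Test system: SR-BI-overexpressing, LDLR-lacking CHO cells; Also added: labelled HDL, 10 µg/mL; Measured by: bottom-read cell fluorescence after medium removal, ex 550/em 595 nm; Timing: 3 h uptake period with compound, 37 °C; Buffer or medium: F12, 0.5% BSA, 25 mM HEPES; Doses: single compound concentration, delivered by pin transfer.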
An asterisk follows results filed as active; i = inactive; · = not tested or not shown; + = active, no number; ! = not active in a repeat. A selection: hits, their analogues and other compounds. The true share with any hit is near 1.2%.

SMILES	Efflux pump mplx	CaV13 FRET inh	SR-BI HDL uptake	FN deposit inh	SR-BI DiI-HDL act
O=C(Cc1nc2ccccc2[nH]c1=O)c1ccccc1	·	58*	33	0	-33
COc1ccc(-c2csc(Nc3ccc(C)cn3)n2)cc1OC	0	-2	77*	-4	-77
COc1cccc(/C=c2\sc3nc(-c4cccs4)nn3c2=O)c1OC	0	-5	-6	5	6
Oc1ccc(-c2nc(-c3ccc(F)cc3)c(-c3ccncc3)[nH]2)cc1	0	-5	74*	0	-74
COc1ccc(CNC(=O)c2cc(C3CC3)nc3c2cnn3C(C)C)cc1	0	-5	31	-27	-31
O=C(C[C@H]1C[C@@H]2c3cc(NC(=O)C4CCC4)ccc3O[C@@H]2[C@H](CO)O1)NCC1CC1	·	·	·	-2	·
CCCCCC(=O)Nc1nc(C)c(-c2csc(Nc3cc(Cl)ccc3OC)n2)s1	0	-10	79*	-6	-79
COc1ccc(N2C(=O)CC(Nc3cccc([N+](=O)[O-])c3)C2=O)cc1 (configuration not stated)	0	6	·	-2	·
C[C@H]1CN(C)C(=O)Cc2cc(N(C)C)ccc2O[C@@H]1CN(C)C	·	·	·	0	·
CCCC(=O)Nc1ccc2c(c1)C(=O)N(C)C[C@H](OC)[C@H](C)CN(C(C)=O)[C@@H](C)CO2	·	·	·	5	·
O=C(N/N=C/c1sc(N2CCOCC2)nc1-c1ccccc1)c1ccccc1O	0	-4	41	-4	-41
CCOC(=O)N/N=C/c1ccc(OCCSc2ccc(Cl)cc2)c(OC)c1	0	-4	24	2	-24
COc1cc(Nc2nc(-c3ccccc3)c3cc(C)ccc3n2)cc(OC)c1OC	0	-4	72*	-14	-72
C[C@H](CO)N1C[C@H](C)[C@H](CN(C)S(C)(=O)=O)Oc2c(NC(=O)Nc3ccc(C(F)(F)F)cc3)cccc2C1=O	·	·	·	13	·
CC(C)C[C@@H](CN1CCCC1CN1C(=S)NC[C@@H]1Cc1ccc(O)cc1)N1C[C@H](Cc2ccc(O)cc2)N(CCc2ccccc2)C1=S (some centres not stated)	·	-8	-177	·	177*
CC(=O)Nc1cccc2c1O[C@@H](CN(C)C(C)=O)[C@H](C)CN(C)C2=O	·	·	·	-9	·
CC1=CC(=O)C=C(C)C1=NOS(=O)(=O)c1ccccc1	·	-1	112*	·	-112
O=C(C[C@H]1C=C[C@H](NC(=O)Nc2cc(F)ccc2F)[C@@H](CO)O1)NCCCN1CCOCC1	·	·	·	0	·
CCN(CC)S(=O)(=O)c1ccc2oc(C(=O)NCc3ccc(C)cc3)c(C)c2c1	0	-7	76*	·	-76
CCc1nnc(NS(=O)(=O)c2ccc(NC(=S)NC(=O)/C=C/c3ccc(OC)cc3)cc2)s1	0	-3	-12	2	12
C[C@H]1CN(C)C(=O)c2cccc(N(C)C)c2O[C@H]1CN(C)C	·	·	·	5	·
C[C@H](CO)N1C[C@H](C)[C@@H](CN(C)Cc2ccc(C(=O)O)cc2)Oc2ccc(NC(=O)C3CC3)cc2CC1=O	·	·	·	1	·
COc1ccc(NC(=S)Nc2cccc(C(C)=O)c2)cc1OC	0	9	73*	0	-73
COC(=O)c1ccc(NC(=O)c2cc(-c3ccccn3)nc3ccccc23)cc1	0	-19	3	-1	-3
Nc1nc(-c2cc(O)ccc2[N+](=O)[O-])cc(-c2ccccc2)c1[N+](=O)[O-]	0	+	34	-9	-34
SMILES	Efflux pump mplx	CaV13 FRET inh	SR-BI HDL uptake	FN deposit inh	SR-BI DiI-HDL act
N#C[C@H]1[C@H](c2ccccc2C2=CCCCC2)[C@@H](CO)N1C(=O)c1cccc(F)c1	·	·	·	-16	·
CCOc1ccc(/C=C/C(=O)OCC(=O)NCCc2ccc(OCC)c(OCC)c2)cc1OC	0	-5	73*	4	-73
CCC(=O)Nc1ccc2c(c1)C(=O)N(C)C[C@@H](OC)[C@H](C)CN(C(=O)C1CCC1)[C@@H](C)CO2	·	·	·	2	·
C[C@@H]1CN([C@H](C)CO)C(=O)c2cc(C3=CCCCC3)cnc2O[C@@H]1CN(C)C(=O)c1ccccn1	·	·	·	-4	·
Cc1cc(C)c(C(=O)COC(=O)c2ccc(NC(=O)CC#N)cc2)cc1C	0	-15	75*	-6	-75
COc1cc2ccccc2cc1C(=O)OCC(=O)N(CC(C)C)c1c(N)n(Cc2ccccc2)c(=O)[nH]c1=O	0	-6	80*	-1	-80
COc1ccc([N+](=O)[O-])cc1NS(=O)(=O)c1cc(C(=O)N2CCN(C)CC2)ccc1OC	0	-16	0	5	0
O=C(Nc1sc2c(c1C(=O)NCc1ccco1)CCCC2)c1ccc2c(c1)OCO2	0	-4	82*	-3	-82
O=C(COC(=O)/C=C/c1cccc(Cl)c1)NCCC1=CCCCC1	0	-5	0	9	0
CC(C)(C)OC(=O)NCc1ccc(NC(=O)c2nc[nH]c2C(=O)NCCCCNC(=O)c2[nH]cnc2C(=O)Nc2ccc(CNC(=O)OC(C)(C)C)cc2)cc1	0	·	-28	·	28
CC(C)NC(=O)Nc1cccc2c1O[C@@H](CN(C)S(C)(=O)=O)[C@@H](C)CN(C)C2=O	·	·	·	5	·
COc1ccc(-c2[nH]c(-c3ccc(C)cc3)nc2SCC(=O)NC2CCCC2)cc1	0	-10	80*	-15	-80
O=[N+]([O-])c1ccc2nc(-c3ccccc3)n(OCc3ccc(Cl)cc3)c2c1	0	-7	78*	·	-78
Cc1ccc2c(c1)c1ccc3c(c1n2C)C(=O)C=CC3=O	·	-22	71*	-6	-71
O=C(C[C@@H]1C[C@@H]2c3cc(NC(=O)Nc4ccccc4)ccc3O[C@@H]2[C@H](CO)O1)NCc1cccc(F)c1	·	·	·	-7	·
COc1ccc(Nc2cc(C(=O)NC3CCCC3)c3ccccc3n2)c(OC)c1	0	-3	88*	0	-88
Cc1ccc(-c2nc(Nc3cccc(O)c3)c3ccccc3n2)cc1	0	-4	69	-16	-69
CCOC(=O)c1c2c(n(Cc3ccccc3)c1C)C(=O)C(=O)c1ccccc1-2	·	-5	33	30*	-33
O=C(C1CCOCC1)N1CC(=O)N2[C@H](C1)[C@H](c1ccc(/C=C/c3ccccc3)cc1)[C@@H]2CO	·	·	·	0	·
CO[C@H]1CN(C)C(=O)c2cc(NC(=O)Nc3ccc(Cl)c(Cl)c3)ccc2OC[C@@H](C)NC[C@@H]1C	·	·	·	32*!	·
